Where no end group is shown, it is not given here. ROX = carboxy-X-rhodamine
Tests used:
[1] = biological target: T1, IL-1β (Homo sapiens, UniProt P01584); test: On-bead microplate equilibrium binding assay, IL-1β
Method in brief: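 Human IL-1β, N-terminal His-tag, expressed in E. coli BL21(DE3), purified by Ni-NTA and size exclusion. Labelled with 3 equiv ROX-NHS for 1 h at room temperature, free dye removed on G-25. Three compound-bearing PEGA beads per well, in triplicate. Two-fold dilutions from 10 μM in 5 mM phosphate buffer, overnight incubation. ROX fluorescence imaged at 2 ms exposure. Kd from one-site nonlinear fit.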

[2] = biological target: T1, IL-1β; test: Sandwich assay for IL-1β; format: binding; conditions: capture 10 with detection ROX-2, 50 nM IL-1β, deionized water
[3] = Unspecific interaction between capture and detection β-body; format: binding
Method in brief: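 Capture β-body was covalently linked to PEGA1900 beads and mixed in solution with purified ROX-labelled detection β-body, with no target protein added. For the IL-1β pair, incubation was in deionised water in glass vials for 3 h. Beads were then imaged by wide-field fluorescence microscopy for ROX at 560/14 nm excitation and 605/52 nm emission.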

[4] = test system: IL-6; test: Sandwich assay for IL-6; format: binding, human; conditions: capture 6 / ROX-labeled 7, with 0.05–0.1 M urea, 20 nM IL-6
[5] = test system: IL-2; test: Sandwich assay for IL-2; format: binding, human; conditions: for detection of IL-2 in sandwich assay: capture bead-4 plus detection ROX-5, 50 nM IL-2, deionized water; for bead fluorescence in sandwich assay before protein addition: capture bead-4 plus detection ROX-5, deionized water, no IL-2
[6] = biological target: T1, IL-1β; test: On-bead binding assay by fluorescence microscopy; conditions: on PEGA beads, 50 nM ROX-IL-1β
Method in brief: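 Human IL-1β came from a codon-optimised gene with an N-terminal His-tag, expressed in E. coli BL21(DE3) and purified by Ni-NTA then size exclusion in PBS. It was labelled with 3 equiv ROX-NHS for 1 h at room temperature, excess dye removed on G-25 gel filtration, and quantified by 660 nm protein assay. Acetylated beads without β-body served as negative control. ROX read at 560/14 nm excitation and 605/52 nm emission.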

[7] = test system: IL-1α; test: On-bead binding specificity test; parameters: species or system human; conditions: 50 nM ROX-IL-1α, PEGA beads, Figure 4B
[8] = biological target: T2, GFP (Aequorea victoria, UniProt P42212, F64L/H231L/S65T); test: On-bead microplate equilibrium binding assay, GFP
Method in brief: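 Three equal-sized PEGA beads bearing the test compound per well, in triplicate. Purified His-tagged GFP in Milli-Q water, two-fold serial dilutions from 20 μM. Incubated overnight at room temperature to equilibrium. Per-bead fluorescence quantified by microscopy (1 ms exposure, GFP filter set). Kd from a one-site specific binding nonlinear regression fit; points average 3–6 measurements.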

[9] = biological target: T2, GFP; test: On-bead binding assay by fluorescence microscopy; conditions: on PEGA beads, 50 nM GFP
Method in brief: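 Recombinant N-terminally His-tagged GFP expressed in E. coli BL21(DE3), purified by Ni-NTA then size exclusion in PBS pH 7.4. Concentration from A490 (ε 55 000 M–1 cm–1). PEGA beads bearing the test compound placed in microplate wells with 50 nM GFP. N-acetylated beads served as negative control. Bead fluorescence imaged by microscopy (ex 482/18 nm, em 520/28 nm).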

[10] = biological target: T2, GFP; test: Binding of GFP from E. coli cell lysate to β-body beads; conditions: beads with lysed E. coli cells expressing GFP
Method in brief: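 PEGA beads carrying the test compound incubated with lysed E. coli cells expressing GFP. Bead-bound GFP imaged by wide-field fluorescence microscopy (ex 482/18 nm, em 520/28 nm). For capture, beads washed with water, bound GFP eluted with PBS, and the eluate analysed by SDS-PAGE alongside the whole-cell lysate.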

[11] = biological target: T2, GFP; test: Affinity purification of GFP from cell lysate on PEGA-β-body column, SDS-PAGE; conditions: packed PEGA column, washed with water, eluted with PBS
Method in brief: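 GFP from Aequorea victoria, with an N-terminal His-tag, was expressed in E. coli BL21(DE3) from a pET plasmid. Culture was in LB with 100 μg/mL ampicillin at 37 °C to mid-exponential phase, then induced with 1 mM IPTG for 18 h at 20 °C. Cells were lysed in 50 mM Tris, 0.5 M NaCl, pH 8.0 with lysozyme and sonication, then clarified. SDS-PAGE gels were Coomassie-stained.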

[12] = biological target: human recombinant IL-2 (ProSpec) (human, UniProt P60568 21-153); test: on-bead fluorescence microscopy
Sequence of human recombinant IL-2 (ProSpec) (P60568 21-153): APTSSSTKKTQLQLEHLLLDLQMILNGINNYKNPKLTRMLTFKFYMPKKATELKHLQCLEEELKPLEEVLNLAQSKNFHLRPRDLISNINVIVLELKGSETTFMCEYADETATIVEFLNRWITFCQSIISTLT

Which Kd [1] does the source give for TWTETYTWTEPGDTQTLTITNTG [β-body 3] here?
The Kd was 610 ± 50 nM.

With ROX-ETDTYTETYPGYTSTWTITDG [ROX-2] as the molecule, how does the “detection of IL-1β in sandwich assay” value [2] read?
The value was “enabled us to also detect IL-1β in nanomolar concentrations”.

And the “unspecific binding of detection peptide to capture peptide” value ([3]; ROX-labeled 2 / capture 3 (IL-1β pair))?
Its value is “could not be prevented without affecting at the same time the binding of IL-1β”.

For ROX-TMTDTDTYPGFTDTLTHAG [ROX-7], which “fluorescence from beads with IL-6 added” value [4] is on record?
The value was “remained strongly fluorescent”.

And the “unspecific interaction between capture and detection peptide at surface of beads” value ([3]; capture 6 / ROX-labeled 7 (IL-6 pair), no urea)?
The value was “some unspecific interaction”.

For NTVTNTMTRPGVTETVTQTDG [β-body 4], which “detection of IL-2 in sandwich assay” value [5] is on record?
The value was “fluorescent beads were then observed exclusively after addition of 50 nM of IL-2”.

What about the “bead fluorescence in sandwich assay before protein addition” value [5] of the same molecule?
Its value is “no observation of fluorescence on the beads”.

With ETDTYTETYPGRTITWTITDG [β-body 2] as the molecule, how does the “binding of ROX-labeled IL-1β to β-body beads” value [6] read?
Its value is “binding was observed”.

What about the “binding of ROX-labeled IL-1α to β-body beads (specificity)” value [7] of the same molecule?
The value was “no interaction”.

Which results are given for TETKTVTITRPKMTWTFTHTVTG [β-body 1]?
Kd [8]: 184 ± 28.6 nM; binding of GFP to β-body beads [9]: binding was observed; binding of GFP from cell lysate [10]: binding was observed; transfer of fluorescence from lysate to beads [10]: quantitatively transferred from the lysate to the beads; purification of GFP from cell lysate [11]: a significant up-concentration of GFP was achieved with removal of the majority of other proteins in the cell lysate

For ROX-TRTLTYTEPGITQTKTEAG [ROX-5], which “detection of IL-2 in sandwich assay” value [5] is on record?
Its value is “fluorescent beads were then observed exclusively after addition of 50 nM of IL-2”.

What about the “bead fluorescence in sandwich assay before protein addition” value [5] of the same molecule?
The value was “no observation of fluorescence on the beads”.

Does {ROX}-TRTLTYTEPGITQTKTEAG (designed binder) [ROX-labeled β-body 5] bind [12]?
Result: binds
